Assay results from different studies.
KIT: Mast/stem cell growth factor receptor Kit (KIT, Homo sapiens, UniProt P10721)
KIT D816H: Mast/stem cell growth factor receptor Kit (KIT, Homo sapiens, UniProt P10721, D816H)
KIT T670I/V559D: Mast/stem cell growth factor receptor Kit (KIT, Homo sapiens, UniProt P10721, T670I/V559D)
KIT V559D/V654A: Mast/stem cell growth factor receptor Kit (KIT, Homo sapiens, UniProt P10721, V559D/V654A)
KIT V560G: Mast/stem cell growth factor receptor Kit (KIT, Homo sapiens, UniProt P10721, V560G)
KIT D816V: Mast/stem cell growth factor receptor Kit (KIT, Homo sapiens, UniProt P10721, D816V)

Structure (SMILES) | target | test | conditions | measurement | value
CC1CCCN1c1nccc(-c2cnn3ncccc23)n1 (stereo not drawn) | KIT | binding | 1 µM | remaining binding | 100%
CCS(=O)(=O)c1cc2cc(C[C@@](O)(CC(C)(C)c3ccc(F)cc3C(N)=O)C(F)(F)F)[nH]c2cn1 | KIT D816H | cell-free assay, competition with immobilised ligand | 1 µM | remaining binding | 51%
Cc1cnc(NC2CCOCC2)nc1-n1cnc(C(=O)NC(CN)c2cc(F)cc(Cl)c2)c1 (stereo not drawn) | KIT D816H | enzyme activity, inhibitor, radiometric | 1 µM | remaining activity | 96%
Nc1ncnc2occ(-c3ccc(NC(=O)Nc4cc(C(F)(F)F)ccc4F)cc3)c12 | KIT T670I/V559D | cell-free assay, inhibitor | 20 µM | remaining signal | 0.05%
CC/C(=N\NC(=O)NCc1cccc(O)c1)c1ccc(O)c(C)c1O | Mast/stem cell growth factor receptor Kit (KIT, Homo sapiens, UniProt P10721, D816Y) | enzyme activity, inhibitor | 0.1 µM | inhibition | -0.1%
CCCOc1ccc([C@@H]2[C@@H](C(=O)O)[C@H](c3ccc4c(c3)OCO4)CN2CC(=O)Nc2c(CC)cccc2CC)cc1 | KIT V559D/V654A | cell-free assay, competition with immobilised ligand | 1 µM | remaining binding | 94%
F[C@@H]1CCN(c2nccc(-c3cnn4ncccc34)n2)C1 | KIT | binding | 1 µM | remaining binding | 91%
COc1cc(-c2cc(-c3ccc(N4CCNCC4)cc3)cnc2N)cc(OC)c1OC | KIT V560G | enzyme activity, inhibitor | 0.1 µM | inhibition | 4%
c1cnn2ncc(-c3ccnc(N4CCC45COC5)n3)c2c1 | KIT V559D/V654A | binding | 1 µM | remaining binding | 100%
CCCCN(CCCC)C(=O)CN1C[C@@H](c2cc(OC)c3c(c2)OCO3)[C@H](C(=O)O)[C@H]1CC(C)(C)CCC | KIT T670I/V559D | cell-free assay, competition with immobilised ligand | 1 µM | remaining binding | 79%
N[C@@H]1CCN(c2nccc(-c3cnn4ncccc34)n2)C1 | KIT D816V | binding | 1 µM | remaining binding | 100%
CN(C(=O)c1ccccc1)c1cc(N(C)c2ccc3c(c2)CCc2ccc(C(=O)NCCN4CCOCC4)cc2C3=O)ccc1F | KIT T670I/V559D | cell-free assay, competition with immobilised ligand | 1 µM | remaining binding | 99%
CCCOc1ccc(OC)c(F)c1C(=O)c1ccc(C(=O)N[C@@H]2CNC[C@H]2NC(=O)c2ccc3[nH]ncc3c2)cc1 | KIT | enzyme activity, inhibitor | 10 µM | remaining activity | 104%
Cc1cc(NC(=O)c2cccc3cc(-c4cccc5[nH]nc(N)c45)ccc23)ccc1F | KIT D816H | enzyme activity, inhibitor | 0.1 µM | activity vs control | 37%
CNC(=O)c1ccc(Nc2ncc(C(F)(F)F)c(NCc3nccnc3N(C)S(C)(=O)=O)n2)cc1 | KIT D816H | cell-free assay, competition with immobilised ligand | 0.1 µM | remaining binding | 71%
Cc1ccc(C(=O)NCc2ccsc2)cc1C#Cc1cn(C(C)C)c2ncnc(N)c12 | KIT V560G | enzyme activity, inhibitor | 1 µM | activity vs control | 4%
C[C@H]1CCN(c2nccc(-c3cnn4ncccc34)n2)C1 | KIT D816V | binding | 1 µM | remaining binding | 100%
CNC(=O)Nc1ccc2c(c1)CC[C@@]21OC(=O)N(CC(=O)N(Cc2ccc(F)cc2)[C@@H](C)C(F)(F)F)C1=O | KIT V559D/V654A | cell-free assay, competition with immobilised ligand | 1 µM | remaining binding | 90%
